This is a sample that favours compounds with a hit; in the whole collection about 1.9% have one here.
M4 ag: human M4 muscarinic receptor agonists, primary screen, CHO-K1 cells, Fluo-8 calcium fluorescence; Muscarinic acetylcholine receptor M4 (Homo sapiens), P08173; activation, % at 3 µM; 0.14% of 360,000 active; AID 624127, 2012; CHO-K1 hM4/Gqi5; vehicle 0%, full acetylcholine response 100%;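 active = activation above the run mean over all test wells plus 3 SD, cut at about 32% in these data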;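 note: peak over basal fluorescence ratio per well then scaled between controls; 0% = DMSO wells and 100% = acetylcholine at EC100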
CHRM5 antagonist: human M5 muscarinic receptor antagonists, primary screen, CHO cells, Fluo-8 calcium fluorescence; CHO-hM5 cells, ACh EC80; 0.59% of 360,000 active; Muscarinic acetylcholine receptor M5 (Homo sapiens), P08912; inhibition, % at 3 µM; AID 624040, 2012;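 active = inhibition above a per-plate cutoff, the mean of that plate's test compounds plus 3 SD, cut at about 27% in these data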;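 note: 0% = acetylcholine EC80 with DMSO and 100% = DMSO without agonist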
Target sequence (P08912 whole entry, looked up): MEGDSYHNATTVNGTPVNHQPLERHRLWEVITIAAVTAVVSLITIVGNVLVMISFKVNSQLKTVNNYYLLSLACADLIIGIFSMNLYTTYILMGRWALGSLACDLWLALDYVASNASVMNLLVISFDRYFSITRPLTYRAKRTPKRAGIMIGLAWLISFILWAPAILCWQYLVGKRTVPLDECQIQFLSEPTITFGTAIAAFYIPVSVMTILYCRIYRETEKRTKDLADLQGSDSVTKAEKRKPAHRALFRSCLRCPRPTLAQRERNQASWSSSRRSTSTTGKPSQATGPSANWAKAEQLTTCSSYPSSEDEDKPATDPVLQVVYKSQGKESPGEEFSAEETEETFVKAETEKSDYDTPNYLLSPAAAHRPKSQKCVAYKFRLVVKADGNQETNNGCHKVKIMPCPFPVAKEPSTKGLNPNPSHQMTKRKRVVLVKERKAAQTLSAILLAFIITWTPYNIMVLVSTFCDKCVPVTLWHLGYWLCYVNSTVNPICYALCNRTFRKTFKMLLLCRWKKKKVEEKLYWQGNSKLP
CHRM4 antagonist: human M4 muscarinic receptor antagonists, primary screen, CHO cells, Fluo-8 calcium fluorescence; 0.73% of 360,000 active; Muscarinic acetylcholine receptor M4 (Homo sapiens), P08173; inhibition, % at 3 µM; CHO-hM4 cells, ACh EC80;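 active = inhibition above its plate's cutoff, the mean inhibition of sample wells plus 3 SD, cut at about 27% in these data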;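 note: 0% = acetylcholine EC80 with DMSO and 100% = DMSO without agonist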
M4 PAM: human M4 muscarinic receptor positive allosteric modulators, primary screen, CHO-K1 cells, Fluo-8 calcium fluorescence. Muscarinic acetylcholine receptor M4 (Homo sapiens), P08173. activation, % at 3 µM. CHO-K1 hM4/Gqi5, ACh EC20; 0% = ACh EC20, 100% = maximal ACh. 0.4% of 360,000 active. AID 624126, 2012;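 active = activation above its plate's cutoff, the mean activation of sample wells plus 3 SD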
M5 ag: human M5 muscarinic receptor agonists, primary screen, CHO-K1 cells, Fluo-8 calcium fluorescence. CHO-K1 hM5 cells; 0% DMSO wells, 100% maximal acetylcholine response. activation, % at 3 µM. 0.19% of 360,000 active. AID 624037, 2012;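 active = activation above the run's mean over test compounds plus 3 SD, cut at about 23% in these data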;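 note: signal is peak over basal fluorescence ratio across the kinetic read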
CHRM5 PAM: human M5 muscarinic receptor positive allosteric modulators, primary screen, CHO-K1 cells, Fluo-8 calcium fluorescence; Muscarinic acetylcholine receptor M5 (Homo sapiens), P08912; CHO-K1 hM5, ACh EC20 PAM; 0% = ACh EC20, 100% = ACh EC100; activation, % at 3 µM; 0.3% of 360,000 active; AID 624038, 2012;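 active = activation above the run cutoff, the mean activation of all test compounds plus 3 SD, cut at about 18% in these data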
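System – CHO-K1 hM5 cells · Compound – 3 µM, single dose · Incubation – compound preincubation 140 s before EC20 acetylcholine addition · Technique – Fluo-8 calcium fluorescence · Measure – Max/basal fluorescence ratio as % of EC20–EC100 ACh window · Benchmarks – low control EC20 acetylcholine (0%), high control EC100 acetylcholine (100%) · Replication – singlicate, one well per test compound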
Starred values were filed as active, the others as inactive; + = active, no number.

SMILES	M4 ag	CHRM5 antagonist	CHRM4 antagonist	M4 PAM	M5 ag	CHRM5 PAM
CC(NC(=O)Nc1ccc([N+](=O)[O-])cc1)C(c1cccs1)N1CCCC1 (stereo not drawn)	49.8*	3.2	-9.3	-0.7	10.2	0.0
Cc1c(C)c2cc(Cl)c(O)c(CN3CCCC(C)C3)c2oc1=O (stereo not drawn)	-1.0	0.3	28.0*	-20.3	-7.2	1.3
C[C@H](CO)N1C[C@H](C)[C@@H](CN(C)C(=O)c2ccncc2)OCc2cnnn2CCCC1=O	0.3	6.8	5.4	1.6	-0.5	2.1
Nc1c(C(=O)N2CCCCC2)sc2nc3c(cc12)CCCC3	0.2	-3.2	-2.2	-3.3	-2.1	0.0
C[C@H](CO)N1C[C@H](C)[C@H](CN(C)Cc2cncnc2)Oc2ncc(C#CC3(O)CCCC3)cc2C1=O	0.4	3.1	-2.9	0.4	1.6	2.5
Cc1ccccc1C(=O)NCC(=O)NNC(=O)CCN1CCN(c2ccccc2)CC1	0.8	1.9	3.9	4.9	-3.6	0.4
CCC(C)[C@H]1CN=C(N)N1CCc1cc(C(F)(F)F)cc(C(F)(F)F)c1 (stereo partly drawn)	-0.1	29.3*	9.8	-7.9	-10.5	-41.8
O=C(NC(=O)c1cc([N+](=O)[O-])ccc1Cl)C1=C(N2CCCC2)COC1=O	1.2	10.5	-4.7	18.7	-3.0	-1.3
CC(C)(C)OC(=O)CNC(=O)c1[nH]cnc1C(=O)NCCCCCN	0.0	19.2	7.2	-2.4	1.4	-10.7
Cc1nn(-c2ccccc2)c(C)c1NC(=O)COC(=O)c1ccc(O)cc1O	20.8	17.0	5.8	-7.6	6.0	-14.5
Cc1cc(/C=C2\NC(=O)NC2=O)c(C)n1-c1cccnc1	0.1	-4.5	-7.5	5.3	-0.9	2.4
COc1ccccc1CNC(=O)C1Cc2cc(S(=O)(=O)N3CCCC3)ccc2N1C(C)=O (stereo not drawn)	2.1	12.0	7.0	5.9	-2.2	3.1
COc1ccc(-n2c(C)nc3c(cnn3-c3ccc(C)c(C)c3)c2=O)cc1	0.8	4.5	30.5*	-11.1	1.3	-1.1
FC(F)(F)c1cc(Cl)c2nc(-c3ccco3)c(Cc3ccccc3C(F)(F)F)n2c1	4.0	1.5	45.0*	-9.3	3.6	5.2
CCN1/C(=C2\C(=O)N(c3ccccc3)N=C2C)C=Cc2cc(C)ccc21	13.9	11.5	5.4	-9.0	38.7*	-18.0
C1=C(CCNc2ncnc3c2[nH]c2ccccc23)CCCC1	14.2	31.9*	31.8*	-13.2	8.2	-14.5
Cc1ccc(N2C(=O)CCSC23C(=O)Nc2ccccc23)cc1 (stereo not drawn)	0.6	6.9	27.1*	-17.8	-7.2	-9.4
C(=N\Nc1nc(-c2ccccc2)cs1)/c1ccncc1	4.3	5.6	-2.4	0.5	-0.1	-8.2
O=C(NCc1ccccc1)C1=C[C@H](c2coc3ccccc3c2=O)C[C@H](OCCCCO)O1	0.6	15.8	17.0	-6.0	-0.3	-4.3
CCCCN1C(=N)N([C@@H](C)CN2CCC[C@H]2CN2C(N)=NC[C@@H]2Cc2ccccc2)C[C@H]1Cc1ccccc1	1.2	15.4	40.1*	-15.3	-14.0	-31.0
C(=C\c1ccccc1)/CN1CCN(C(c2cccs2)c2nnnn2C2CCCC2)CC1 (stereo not drawn)	-0.5	30.7*	3.8	-10.7	-8.0	-22.4
Cc1nn(-c2cc(N3CCNCC3)ccc2[N+](=O)[O-])c(=O)c2ccccc12	0.7	-3.7	-0.1	2.4	-6.9	19.0*
Cc1cccc2sc(N(CCCN(C)C)C(=O)c3nc4ccccc4s3)nc12	2.1	-8.0	-7.9	0.2	-2.3	-3.7
CCOC(=O)CSc1nnc(CNC(=O)c2ccc([N+](=O)[O-])cc2)n1C	1.3	-6.1	-10.2	12.9	4.6	21.9*
Cc1cccc(-c2nc(CSc3nc4c(c(=O)[nH]3)CCC4)c(C)o2)c1	-1.5	-2.1	-21.6	20.0*	3.1	6.5
SMILES	M4 ag	CHRM5 antagonist	CHRM4 antagonist	M4 PAM	M5 ag	CHRM5 PAM
O=C(NC1CCN(C(=S)Nc2ccccc2)CC1)C1CCCCC1	-0.2	17.2	1.1	-5.7	0.1	-5.8
CCOc1ccccc1N(CC)C(=O)c1nn(C)c2c1CSc1ccccc1-2	4.2	-16.0	-2.7	0.0	-3.8	5.5
O=C1CC(=C(c2ccccc2)c2ccccc2)C(=O)N1CCCCN1CCN(c2cccc(Cl)c2)CC1	-2.2	11.1	39.8*	-19.6	-8.2	-18.1
C[C@@H]1Cn2cnc(C(=O)N[C@@H](Cc3c[nH]c4ccccc34)C(=O)OC(C)(C)C)c2C(=O)N1	7.5	4.5	-5.7	-6.1	2.3	-3.6
NC(=O)c1ccccc1NC(=O)c1ccoc1	0.4	1.5	8.6	-1.4	-3.6	-3.0
Nn1c(SC/C=C/c2ccccc2)nnc1-c1cccnc1	1.3	2.5	28.0*	7.4	0.2	2.7
COC(=O)c1sc(C(C)(C)C)cc1CS(=O)(=O)c1ccccn1	2.9	-18.2	-14.6	-3.6	8.9	21.8*
COc1ccc(C(=O)NNS(=O)(=O)c2ccccc2)cc1OC	0.8	4.7	1.0	2.4	-3.7	3.0
CCC(C)(NC(=O)c1ccccc1)C(=O)O (stereo not drawn)	0.7	-1.8	21.9	31.5*	-2.2	9.4
Cc1cc(-n2cccn2)ccc1CN1CCN(C2CCCC2)C(CCO)C1 (stereo not drawn)	1.8	53.8*	98.7*	-20.5	-16.1	-33.7
CC1(C)NC(=O)N(CC(=O)OCC(=O)N2CCN(S(=O)(=O)c3ccccc3)CC2)C1=O	0.8	8.5	-5.6	10.3	-0.6	0.2
O=C1C(=O)N(CCN2CCOCC2)C(c2ccc([N+](=O)[O-])cc2)/C1=C(/O)c1ccc2c(c1)OCO2 (stereo not drawn)	2.8	1.1	-2.4	21.7*	-3.0	4.5
CC1CC(C)CN(S(=O)(=O)c2cccc3nsnc23)C1 (stereo not drawn)	0.1	-8.5	-9.7	20.7*	-2.3	5.8
O=C(Nc1nnc(-c2ccco2)o1)C1CC1	2.4	-7.7	-4.1	12.8	6.0	22.9*
CCOC(=O)/C=C1\CN(C(C)c2ccccc2)S(=O)(=O)c2ccccc21 (stereo not drawn)	1.3	11.7	5.3	2.6	-0.5	0.3
COc1ccc(S(=O)(=O)N2CCC(N3CCN(Cc4ccccc4)CC3)CC2)cc1	1.0	45.4*	46.3*	-19.1	-11.4	-15.5
CCOc1ccc(-n2nnc3c(=O)n(CC(=O)N4CCCc5ccccc54)cnc32)cc1	-0.2	1.6	87.9*	-18.1	-0.5	-10.6
COc1ccccc1NC(=S)NC(=O)Cc1ccc(Cl)cc1	4.4	9.0	1.1	-4.4	5.0	-6.8

Assay outcomes deposited in PubChem by The Scripps Research Institute Molecular Screening Center.
